Measurements taken from ChEMBL document CHEMBL2424567, “Hybrid peptides endomorphin-2/DAMGO: design, synthesis and biological evaluation” (Eur J Med Chem, 2013).
Active and inactive are the calls of the source. Non-standard residues stand in square brackets, D forms with d. Residues, ends and D or L forms follow the SMILES beside them. *: point of attachment. NHCH2CH2OH = OCCN*; Sar = CNCC(=O)O

tested on: not listed separately; experiment: Half life in human plasma at 100 ug/mL; type: ADME, cell-free; conditions: not given
Method in brief: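 Thawed human plasma spiked with compound in DMSO to 100 µg/mL final, incubated at 37 °C. Samples taken at set times were quenched with 5% ZnSO4/MeOH/ACN (5:3:2), centrifuged, and the supernatant analysed by reversed-phase HPLC-UV (275 or 254 nm). Calibration range 10–100 µg/mL. Three independent experiments.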

SMILES | half-life at 100 ug/mL [min]
CN(C(=O)[C@H](Cc1ccccc1)N(C)C(=O)[C@@H]1CCCN1C(=O)[C@@H](N)Cc1ccc(O)cc1)[C@@H](Cc1ccccc1)C(=O)NCCO.O=C(O)C(F)(F)F | 40

tested on: Mus musculus; experiment: Antinociceptive effect in icv dosed CD1 mouse assessed as increase in tail-flick latency period by tail flick test; type: functional; conditions: not given
Method in brief: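 Male CD-1 mice (25–30 g) given i.c.v. injection under light isoflurane (2 mm caudal/2 mm lateral of bregma, 3 mm deep, 5 µL), various doses. Radiant infrared heat focused 3–4 cm from tail tip; withdrawal latency with 15 s cut-off. Baseline is the mean of three readings 15 min apart; readings at 5–30 min. Result as %MPE; AD50 with 95% confidence limits by graded dose–response.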

SMILES | AD50
CN(CC(=O)N[C@@H](Cc1ccccc1)C(=O)NCCO)C(=O)[C@@H]1CCCN1C(=O)[C@@H](N)Cc1ccc(O)cc1 (H-YP[Sar]F-NHCH2CH2OH) | inactive
NC(=O)[C@H](Cc1ccccc1)NC(=O)[C@H](Cc1ccccc1)NC(=O)[C@@H]1CCCN1C(=O)[C@@H](N)Cc1ccc(O)cc1 [ENDOMORPHIN 2] | 1.49 nmol
CN(C(=O)[C@H](Cc1ccccc1)N(C)C(=O)[C@@H]1CCCN1C(=O)[C@@H](N)Cc1ccc(O)cc1)[C@@H](Cc1ccccc1)C(=O)NCCO.O=C(O)C(F)(F)F | 2.65 nmol
CN(C(=O)[C@H](Cc1ccccc1)NC(=O)[C@@H]1CCCN1C(=O)[C@@H](N)Cc1ccc(O)cc1)[C@@H](Cc1ccccc1)C(=O)NCCO.O=C(O)C(F)(F)F | 5.56 nmol
CN(C(=O)[C@@H]1CCCN1C(=O)[C@@H](N)Cc1ccc(O)cc1)[C@@H](Cc1ccccc1)C(=O)N[C@@H](Cc1ccccc1)C(=O)NCCO.O=C(O)C(F)(F)F | 3.03 nmol
N[C@@H](Cc1ccc(O)cc1)C(=O)N1CCC[C@H]1C(=O)N[C@@H](Cc1ccccc1)C(=O)N[C@@H](Cc1ccccc1)C(=O)NCCO.O=C(O)C(F)(F)F | 3.44 nmol

tested on: Mus musculus; experiment: Analgesic activity in icv dosed CD1 mouse assessed as inhibition of heat-induced jumping behaviour after 5 to 30 mins by hot plate method; type: functional; conditions: not given
Method in brief: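 Male CD-1 mice (25–30 g), lightly isoflurane-anaesthetised, injected i.c.v. 2 mm caudal and 2 mm lateral of bregma, 3 mm depth, 5 µL; various doses. Plate held at 55.0 ± 0.1 °C; latency to paw licking or jumping, 60 s cut-off. Baseline is the mean of three readings 15 min apart; readings at 5, 10, 15, 20 and 30 min. Result as %MPE; AD50 with 95% confidence limits by graded dose–response.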

SMILES | AD50
CN(CC(=O)N[C@@H](Cc1ccccc1)C(=O)NCCO)C(=O)[C@@H]1CCCN1C(=O)[C@@H](N)Cc1ccc(O)cc1 (H-YP[Sar]F-NHCH2CH2OH) | inactive
NC(=O)[C@H](Cc1ccccc1)NC(=O)[C@H](Cc1ccccc1)NC(=O)[C@@H]1CCCN1C(=O)[C@@H](N)Cc1ccc(O)cc1 [ENDOMORPHIN 2] | 2.29 nmol
CN(C(=O)[C@H](Cc1ccccc1)N(C)C(=O)[C@@H]1CCCN1C(=O)[C@@H](N)Cc1ccc(O)cc1)[C@@H](Cc1ccccc1)C(=O)NCCO.O=C(O)C(F)(F)F | 3.77 nmol
CN(C(=O)[C@H](Cc1ccccc1)NC(=O)[C@@H]1CCCN1C(=O)[C@@H](N)Cc1ccc(O)cc1)[C@@H](Cc1ccccc1)C(=O)NCCO.O=C(O)C(F)(F)F | 9.44 nmol
CN(C(=O)[C@@H]1CCCN1C(=O)[C@@H](N)Cc1ccc(O)cc1)[C@@H](Cc1ccccc1)C(=O)N[C@@H](Cc1ccccc1)C(=O)NCCO.O=C(O)C(F)(F)F | 9.6 nmol
N[C@@H](Cc1ccc(O)cc1)C(=O)N1CCC[C@H]1C(=O)N[C@@H](Cc1ccccc1)C(=O)N[C@@H](Cc1ccccc1)C(=O)NCCO.O=C(O)C(F)(F)F | 6.66 nmol

species on record: Rattus norvegicus; experiment: Selectivity ratio of Ki for delta opioid receptor in Wistar rat brain membranes to Ki for mu opioid receptor in Wistar rat brain membranes; type: cell membranes; conditions: Membrane
Method in brief: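 Washed Wistar rat brain membranes (0.2–0.4 mg/ml protein) incubated 30 min at 25 °C in 50 mM Tris-HCl pH 7.4 with BSA, captopril, bestatin and phosphoramidon (1 µM each). Radioligands were [3H]DAMGO (0.9–1.2 nM, μ) or [3H]Ile5,6-deltorphin-2 (0.8–1.3 nM, δ); competitor at 10^-11–10^-5 M; nonspecific binding with 10 µM naloxone. Filtration and scintillation counting; Ki by Cheng–Prusoff; δ/μ Ki ratio.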

SMILES | Ratio Ki
CN(C(=O)[C@H](Cc1ccccc1)N(C)C(=O)[C@@H]1CCCN1C(=O)[C@@H](N)Cc1ccc(O)cc1)[C@@H](Cc1ccccc1)C(=O)NCCO.O=C(O)C(F)(F)F | 188
CN(C(=O)[C@H](Cc1ccccc1)NC(=O)[C@@H]1CCCN1C(=O)[C@@H](N)Cc1ccc(O)cc1)[C@@H](Cc1ccccc1)C(=O)NCCO.O=C(O)C(F)(F)F | 17.2
N[C@@H](Cc1ccc(O)cc1)C(=O)N1CCC[C@H]1C(=O)N[C@@H](Cc1ccccc1)C(=O)N[C@@H](Cc1ccccc1)C(=O)NCCO.O=C(O)C(F)(F)F | 8.9

biological target: Delta-type opioid receptor (Rattus norvegicus, UniProt P33533); experiment: Displacement of [3H]Ile5,6deltorphin-2 from delta opioid receptor in Wistar rat brain membranes by liquid scintillation counting; type: cell membranes, Membrane; conditions: not given
Sequence (P33533 whole entry): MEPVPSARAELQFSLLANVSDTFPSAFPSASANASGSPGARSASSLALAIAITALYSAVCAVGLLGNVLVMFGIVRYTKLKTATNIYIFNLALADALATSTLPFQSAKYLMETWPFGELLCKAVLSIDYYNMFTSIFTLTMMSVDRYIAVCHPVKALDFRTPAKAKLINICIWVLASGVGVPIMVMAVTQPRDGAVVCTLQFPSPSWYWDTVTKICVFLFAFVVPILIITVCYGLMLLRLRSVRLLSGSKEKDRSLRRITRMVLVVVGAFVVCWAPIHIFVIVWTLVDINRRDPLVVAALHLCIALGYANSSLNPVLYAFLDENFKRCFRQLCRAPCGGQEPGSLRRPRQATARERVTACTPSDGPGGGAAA

SMILES | Ki [nM]
CN(CC(=O)N[C@@H](Cc1ccccc1)C(=O)NCCO)C(=O)[C@@H]1CCCN1C(=O)[C@@H](N)Cc1ccc(O)cc1 (H-YP[Sar]F-NHCH2CH2OH) | > 10000
C[C@@H](NC(=O)[C@@H](N)Cc1ccc(O)cc1)C(=O)NCC(=O)N(C)[C@@H](Cc1ccccc1)C(=O)NCCO [DAMGO] | > 10000
CN(C(=O)[C@H](Cc1ccccc1)N(C)C(=O)[C@@H]1CCCN1C(=O)[C@@H](N)Cc1ccc(O)cc1)[C@@H](Cc1ccccc1)C(=O)NCCO.O=C(O)C(F)(F)F | 6400
CN(C(=O)[C@H](Cc1ccccc1)NC(=O)[C@@H]1CCCN1C(=O)[C@@H](N)Cc1ccc(O)cc1)[C@@H](Cc1ccccc1)C(=O)NCCO.O=C(O)C(F)(F)F | 3860
CN(C(=O)[C@@H]1CCCN1C(=O)[C@@H](N)Cc1ccc(O)cc1)[C@@H](Cc1ccccc1)C(=O)N[C@@H](Cc1ccccc1)C(=O)NCCO.O=C(O)C(F)(F)F | > 10000
N[C@@H](Cc1ccc(O)cc1)C(=O)N1CCC[C@H]1C(=O)N[C@@H](Cc1ccccc1)C(=O)N[C@@H](Cc1ccccc1)C(=O)NCCO.O=C(O)C(F)(F)F | 799

biological target: Mu-type opioid receptor (Rattus norvegicus, UniProt P33535); experiment: Displacement of [3H]DAMGO from mu opioid receptor in Wistar rat brain membranes by liquid scintillation counting; type: cell membranes, Membrane; conditions: not given
Sequence (P33535 whole entry): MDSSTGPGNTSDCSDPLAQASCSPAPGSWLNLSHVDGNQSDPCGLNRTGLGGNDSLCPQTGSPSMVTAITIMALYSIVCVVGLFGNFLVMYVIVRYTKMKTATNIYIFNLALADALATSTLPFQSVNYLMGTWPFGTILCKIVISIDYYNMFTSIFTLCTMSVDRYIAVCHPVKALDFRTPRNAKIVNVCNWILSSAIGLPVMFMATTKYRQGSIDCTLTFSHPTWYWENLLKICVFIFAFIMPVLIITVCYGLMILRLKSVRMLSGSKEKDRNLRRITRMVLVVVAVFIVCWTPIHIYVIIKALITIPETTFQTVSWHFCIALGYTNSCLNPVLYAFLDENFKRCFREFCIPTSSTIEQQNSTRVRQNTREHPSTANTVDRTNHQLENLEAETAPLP

SMILES | Ki [nM]
CN(CC(=O)N[C@@H](Cc1ccccc1)C(=O)NCCO)C(=O)[C@@H]1CCCN1C(=O)[C@@H](N)Cc1ccc(O)cc1 (H-YP[Sar]F-NHCH2CH2OH) | > 10000
CC[C@H](C)[C@H](NC(=O)[C@H](CCC(=O)O)NC(=O)[C@H](Cc1ccccc1)NC(=O)[C@H](C)NC(=O)[C@@H](N)Cc1ccc(O)cc1)C(=O)N[C@H](C(=O)NCC(N)=O)[C@@H](C)CC | > 10000
CN(C(=O)[C@H](Cc1ccccc1)N(C)C(=O)[C@@H]1CCCN1C(=O)[C@@H](N)Cc1ccc(O)cc1)[C@@H](Cc1ccccc1)C(=O)NCCO.O=C(O)C(F)(F)F | 34
CN(C(=O)[C@H](Cc1ccccc1)NC(=O)[C@@H]1CCCN1C(=O)[C@@H](N)Cc1ccc(O)cc1)[C@@H](Cc1ccccc1)C(=O)NCCO.O=C(O)C(F)(F)F | 224
CN(C(=O)[C@@H]1CCCN1C(=O)[C@@H](N)Cc1ccc(O)cc1)[C@@H](Cc1ccccc1)C(=O)N[C@@H](Cc1ccccc1)C(=O)NCCO.O=C(O)C(F)(F)F | 155
N[C@@H](Cc1ccc(O)cc1)C(=O)N1CCC[C@H]1C(=O)N[C@@H](Cc1ccccc1)C(=O)N[C@@H](Cc1ccccc1)C(=O)NCCO.O=C(O)C(F)(F)F | 90
